Bioassay records from PubChem BioAssay.
Compounds with a hit are over-represented: about 3.7% of the library has one in this group of screens.
AHR activator – AHR activators, primary screen, cell-based, luminescence, luciferase reporter, human; AHR-responsive luciferase reporter cells; 2.5% of 320,000 active; Aryl hydrocarbon receptor (Homo sapiens), P35869; activation, % at 5 µM; in the data active = activation above about 47%;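 also: 0% = vehicle wells and 100% = reference agonist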
SR-BI uptake up – activators of SR-BI mediated DiI-HDL uptake, primary screen, ldlA[mSR-BI] CHO cells, DiI fluorescence; 0.096% of 320,000 active; activation, % at 12.5 µM; 3 h; 100 = double the neutral-control signal;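 active = mean replicate activation of at least 60% and every replicate at or above 60%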;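 also: 0% = median plate neutral-control signal and 100% = twice that signal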
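Test system: SR-BI-overexpressing, LDLR-lacking CHO cells. Measured by: DiI fluorescence, bottom read. Medium: Ham's F12 with 0.5% BSA, HEPES 25 mM, pH 7.4. Timing: 3 h uptake period with compound, 37 °C.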
GAA850 FXN act – FXN promoter activators, primary screen, cell-based, luciferase luminescence, HEK293 lucGAA850 | HEK293 lucGAA850 FXN promoter luciferase reporter, 24 h; percent of 10 µM SAHA response | AID 540364, 2011 | activation, % at 6 µM | 0.56% of 360,000 active;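 active = activation above the average of all compounds screened plus 3 SD, cutoff fixed separately per campaign, cut at about 7.5% in these data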;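 also: 0% = DMSO wells and 100% = 10 µM SAHA wells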
GASC-1 inh – inhibitors of GASC-1 histone demethylase, primary screen, biochemical, fluorescence, DELFIA europium | AID 2099, 2009 | GST-JMJD2C(1-420) H3K9me3 demethylation | Lysine-specific demethylase 4C (Homo sapiens), Q9H3R0 | inhibition, % at 2.35 µM | 0.069% of 330,000 active;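 active = more than half of a compound's replicate wells show inhibition beyond 50%, single wells judged on their own value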;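 also: signal counts dimethyl H3K9 product captured on neutravidin plate; 0% = median of DMSO wells and 100% = 0.3 times that DMSO median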
SR-BI HDL uptake – inhibitors of SR-BI mediated HDL lipid uptake, primary screen, ldlA[mSR-BI] cells, fluorescence, single point. Scavenger receptor class B member 1 (Mus musculus), Q61009. ldlA[mSR-BI] CHO cells, DiI-HDL uptake fluorescence, 3 h. inhibition, % at 12.5 µM. 0.96% of 320,000 active. AID 488896, 2010;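 active = mean replicate inhibition of at least 70% and a set share of replicates each scoring 70 or more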;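 also: 0% = median of neutral control wells and 100% = median of positive control wells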
Target sequence (Q61009 whole entry, looked up): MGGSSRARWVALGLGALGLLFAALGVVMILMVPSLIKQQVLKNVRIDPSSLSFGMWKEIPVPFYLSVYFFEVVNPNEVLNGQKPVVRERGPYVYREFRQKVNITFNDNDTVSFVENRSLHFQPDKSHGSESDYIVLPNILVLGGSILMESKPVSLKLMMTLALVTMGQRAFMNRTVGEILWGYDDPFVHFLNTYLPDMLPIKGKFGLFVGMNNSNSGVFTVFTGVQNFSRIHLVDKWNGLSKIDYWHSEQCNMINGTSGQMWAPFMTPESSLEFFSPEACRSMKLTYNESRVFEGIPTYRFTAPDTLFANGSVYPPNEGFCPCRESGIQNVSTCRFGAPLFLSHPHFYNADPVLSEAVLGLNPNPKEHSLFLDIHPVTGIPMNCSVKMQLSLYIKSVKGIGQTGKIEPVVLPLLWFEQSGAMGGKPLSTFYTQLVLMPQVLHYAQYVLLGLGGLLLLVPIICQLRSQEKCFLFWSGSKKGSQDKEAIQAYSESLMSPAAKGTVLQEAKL
Numbers without * were called inactive.

Results for O=C(N/N=C/c1ccccc1O)c1ccc2c(c1)OCO2 ?
AHR activator: 31; SR-BI uptake up: -81; GAA850 FXN act: 1; GASC-1 inh: -14; SR-BI HDL uptake: 81*

Results for CS(=O)(=O)c1ccccc1-c1nc(-c2ccc(C(F)(F)F)cc2)no1 ?
AHR activator: -7; SR-BI uptake up: -29; GAA850 FXN act: 2; GASC-1 inh: 10; SR-BI HDL uptake: 29

Results for NC(=NCc1ccccc1)NC(=O)c1nc(Cl)c(N)nc1N ?
AHR activator: 69*; SR-BI uptake up: 4; GAA850 FXN act: 1; GASC-1 inh: -2; SR-BI HDL uptake: -4

Results for COc1ccc(N=C2O/C(=C/c3sc(=S)n(CC4CCCO4)c3O)N=C2C#N)cc1 (configuration not stated) ?
AHR activator: 3; GAA850 FXN act: 0; GASC-1 inh: 35

Results for CCOC(=O)/C=C1/SCC(=O)N1CC(=O)Nc1cccc(F)c1 ?
AHR activator: -1; SR-BI uptake up: 18; GAA850 FXN act: 1; GASC-1 inh: -3; SR-BI HDL uptake: -18

Results for O=C(N/N=C/c1cc(Cl)ccc1O)c1cccnc1 ?
AHR activator: 39; SR-BI uptake up: -70; GAA850 FXN act: -6; GASC-1 inh: 1; SR-BI HDL uptake: 70*

How did C/C(CCC1CC(C)OC1=O)=N/Nc1nc(-c2ccccc2)cs1 (configuration not stated) do in these assays?
AHR activator: 103*; SR-BI uptake up: -22; GAA850 FXN act: 2; GASC-1 inh: 10; SR-BI HDL uptake: 22

What do the screens show for `CCCCCCC(=O)Nc1nc(C)c(-c2csc(Nc3ccccc3OC)n2)s1`?
AHR activator: 69*; SR-BI uptake up: -80; GAA850 FXN act: 0; GASC-1 inh: 1; SR-BI HDL uptake: 80*

What do the screens show for `CCOc1ccc(N(C(C)C(=O)Nc2cccnc2)S(C)(=O)=O)cc1` (configuration not stated)?
AHR activator: 4; SR-BI uptake up: -6; GAA850 FXN act: 1; GASC-1 inh: -29; SR-BI HDL uptake: 6

How did C=CCn1cccc(C(=O)Nc2ccc(C)c(C)c2)c1=O do in these assays?
AHR activator: 22; SR-BI uptake up: -18; GAA850 FXN act: 4; GASC-1 inh: -1; SR-BI HDL uptake: 18

What do the screens show for `Cc1cc(=O)[nH]c2c(C)c(N)ccc12`?
AHR activator: 0; SR-BI uptake up: -1; GAA850 FXN act: -1; GASC-1 inh: 8; SR-BI HDL uptake: 1

Results for Cc1nn2c(nc(N3CCOCC3)c3ccccc32)c1C=C(C#N)C#N ?
AHR activator: 4; SR-BI uptake up: 8; GAA850 FXN act: 3; GASC-1 inh: -14; SR-BI HDL uptake: -8

Results for CN1C(=O)C2(Oc3ccccc3C3CC(c4ccccc4)=NN32)c2ccccc21 (configuration not stated) ?
AHR activator: 54*; SR-BI uptake up: -6; GAA850 FXN act: 2; GASC-1 inh: 2; SR-BI HDL uptake: 6

How did CN1N=C2c3ccccc3CCC2C1c1ccc(F)cc1 (configuration not stated) do in these assays?
AHR activator: 76*; GAA850 FXN act: 0; GASC-1 inh: 1

Results for Cc1cc(C)c2c(N)c(C(=O)c3cccc(Cl)c3)sc2n1 ?
AHR activator: 48*; SR-BI uptake up: 22; GAA850 FXN act: -2; GASC-1 inh: 4; SR-BI HDL uptake: -22

Results for Cc1ccc(-c2cc(C(=O)Nc3cc(C)on3)c3ccccc3n2)c(C)c1 ?
AHR activator: 9; SR-BI uptake up: -78; GAA850 FXN act: -3; GASC-1 inh: 7; SR-BI HDL uptake: 78*

What do the screens show for `Cc1cccc(NC(=S)c2nc3ccccc3s2)c1`?
AHR activator: 76*; SR-BI uptake up: 12; GAA850 FXN act: 2; GASC-1 inh: 4; SR-BI HDL uptake: -12

How did CCN(CC)c1ccc(/C=N/NC(=S)NCc2ccc(OC)cc2)cc1 do in these assays?
AHR activator: 49*; SR-BI uptake up: 1; GAA850 FXN act: 3; GASC-1 inh: -11; SR-BI HDL uptake: -1

How did CCOc1ncccc1C(=O)NCCc1ccc(S(N)(=O)=O)cc1 do in these assays?
AHR activator: -2; SR-BI uptake up: -5; GAA850 FXN act: 0; GASC-1 inh: -4; SR-BI HDL uptake: 5

Results for CCn1c2ccccc2c2cc(NC(=O)COC(=O)c3cc(Cl)c(N)cc3OC)ccc21 ?
AHR activator: 73*; GAA850 FXN act: 1; GASC-1 inh: -7

Results for Cc1sc2nc(-c3ccccc3)[nH]c(=O)c2c1-c1ccccc1 ?
AHR activator: 48*; GASC-1 inh: 1

How did Cc1ccc2nc(SCn3nnc4ccccc4c3=O)[nH]c2c1 do in these assays?
AHR activator: 75*; SR-BI uptake up: 7; GAA850 FXN act: 7; GASC-1 inh: -3; SR-BI HDL uptake: -7

Results for COc1cccc(C2Nc3ccccc3NC3=C2C(=O)CC(C)(C)C3)c1 (configuration not stated) ?
AHR activator: -1; SR-BI uptake up: 18; GAA850 FXN act: -1; GASC-1 inh: -7; SR-BI HDL uptake: -18

Results for CC1(C)OC1COc1c2ccoc2cc2oc(=O)ccc12 (configuration not stated) ?
AHR activator: 68*; SR-BI uptake up: -9; GAA850 FXN act: 1; GASC-1 inh: 19; SR-BI HDL uptake: 9

How did Cn1nc(C(=O)Nc2cccc(Cl)c2)cc1C(=O)Nc1cccc(Cl)c1 do in these assays?
AHR activator: -4; SR-BI uptake up: -59; GAA850 FXN act: 0; GASC-1 inh: 11; SR-BI HDL uptake: 59

Results for CCC(c1nnnn1Cc1ccc(F)cc1)N(CCCO)Cc1cc2cc3c(cc2[nH]c1=O)OCO3 (configuration not stated) ?
AHR activator: 73*; SR-BI uptake up: 4; GAA850 FXN act: -2; GASC-1 inh: 0; SR-BI HDL uptake: -4

What do the screens show for `C=CCC1(CC=C)CCCN1Cc1nc(COc2ccccc2)no1`?
AHR activator: 1; GAA850 FXN act: -1; GASC-1 inh: 10

What do the screens show for `CCOc1cc(NC(=O)c2ccco2)c(OCC)cc1NC(=O)Cc1cccc(OC)c1`?
AHR activator: 54*; GAA850 FXN act: 3; GASC-1 inh: -3

How did CC(=O)Nc1ccc(/C=C2\CCc3ccccc3C2=O)cc1 do in these assays?
AHR activator: 7; SR-BI uptake up: 14; GAA850 FXN act: 1; GASC-1 inh: -9; SR-BI HDL uptake: -14

How did C/C(CC(=O)Nc1ccc(Cl)c(C(F)(F)F)c1)=N\NC(N)=S do in these assays?
AHR activator: 1; SR-BI uptake up: -80; GAA850 FXN act: -1; GASC-1 inh: -2; SR-BI HDL uptake: 80*
